Compound activity (PubChem)
An excerpt weighted towards active compounds, which were near 8.8% of everything screened.
M1 agonist – agonists of M1 muscarinic receptor. CHO-M1 cells, Fluo-4 calcium fluorescence, agonist mode; stronger effect = higher value. B-score at 10 µM. hit rate 3% among 64,000;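 active = fluorescence rise, raw or as B-score row- and column-corrected plate score, outside the 99.7% band of its plate's samples, either direction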
S1P1 ag-PAM – S1P1 (human) agonism or agonism potentiation; P21453; S1P1 CRE-bla cells, forskolin, beta-lactamase FRET, potentiator mode; S1P1 agonist co-added at EC20, 2 nM; 100% = saturating reference agonist, 0% = basal; activation, % at 9.5 µM; hit rate 0.57% among 56,000; AID 449;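 active = activation above a cutoff set at the mean activation of all tested compounds plus 3 SD, cut at about 54% in these data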;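 note: forskolin at 4 µM as EC80 and the EC20 agonist is SEW2871; 100% = SEW2871 at its EC100 plus forskolin at EC80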
SF-1 act – activates the human nuclear receptor SF-1; AID 522; CHO-K1 Gal4-SF-1 LBD luciferase reporter; % increase over DMSO SF-1-specific signal; Q13285; activation, % at 10 µM; hit rate 1.9% among 65,000;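 active = activation above the mean activation of all tested compounds plus 3 SD, cut at about 50% in these data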
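Compound – one dose, 10 µM compound, 1% DMSO · Test system – transient Gal4-SF-1 LBD reporter, CHO-K1 · Input – 4,000 cells in each well · Read-out basis – percent activation relative to DMSO median and mock-transfected background · Replicates – single measurement per compound · Technique – steady-glow luciferase luminescence, read after 15 min reagent incubation · Timing – 20 h compound treatment, 37 °C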
RORA act – RORA (human) activation; hit rate 1.5% among 65,000; AID 560; CHO-K1 Gal4-RORA LBD luciferase reporter, luminescence; percent increase over mock-subtracted basal signal; P35398; activation, % at 10 µM;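 active = activation above the mean of all tested compounds plus 3 SD, cut at about 49% in these data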;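 note: 0% = DMSO-treated RORA cells and 100% = added signal equal to DMSO minus mock-transfected cells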
S1P3 agonist – agonists of human S1P3 receptor; Q99500; S1P3 NFAT-BLA reporter cells, agonism, FRET ratio; relative to 1 µM S1P, basal subtracted; activation, % at 4.5 µM; AID 373; hit rate 0.1% among 60,000;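 active = activation above the screen-wide mean plus 3 SD, cut at about 4.5% in these data, passing the limit was not always enough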
Target sequence (Q99500 whole entry, looked up): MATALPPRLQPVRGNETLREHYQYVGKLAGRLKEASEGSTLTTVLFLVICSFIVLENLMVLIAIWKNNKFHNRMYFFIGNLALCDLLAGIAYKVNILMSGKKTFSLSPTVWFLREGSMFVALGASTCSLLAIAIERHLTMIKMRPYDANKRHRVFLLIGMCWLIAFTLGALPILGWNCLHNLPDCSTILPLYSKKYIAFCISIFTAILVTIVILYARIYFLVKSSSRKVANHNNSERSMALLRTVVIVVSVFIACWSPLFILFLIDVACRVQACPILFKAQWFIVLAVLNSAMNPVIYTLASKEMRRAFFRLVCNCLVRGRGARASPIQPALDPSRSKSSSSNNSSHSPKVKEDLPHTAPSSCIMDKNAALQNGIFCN
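material = human S1P3 NFAT-BLA reporter CHO cells | schedule = 4 h compound at 37 °C, 2 h substrate at RT | measured by = fluorescent BLA substrate, ex 405 nm, em 460/535 nm ratio | controls = 1 µM S1P reference | replication = primary once, confirmation triplicate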
M1 antagonist – antagonists of rat M1 muscarinic receptor | P08482 | B-score at 10 µM | CHO-M1 cells, Fluo-4 calcium, ACh EC80 antagonist mode; stronger effect = lower value | AID 628 | hit rate 3.4% among 64,000;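 active = calcium fluorescence response, raw or row-and-column corrected B-score, differing from the plate sample mean either way at a set confidence level, mostly lower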
* = called active by the depositor.

`Cn1c(=O)c2c(nc(SCCN3CCOCC3)n2Cc2ccccc2Cl)n(C)c1=O` gave M1 agonist -0.78, S1P1 ag-PAM 0, SF-1 act 1, RORA act 10, S1P3 agonist -1 and M1 antagonist 0.15.
For CCOC(=O)c1cnc(Nc2nc3ccccc3o2)nc1CSc1nnc(C)s1 the results were M1 agonist -0.45, S1P1 ag-PAM -19, SF-1 act 35, RORA act 58*, S1P3 agonist 0 and M1 antagonist 0.023.
Cc1c(C(=O)O)oc2ccc(S(=O)(=O)N3CCC(C)CC3)cc12 was read as M1 agonist -0.99, S1P1 ag-PAM -9, SF-1 act 2, RORA act -7, S1P3 agonist 0 and M1 antagonist 0.39.
Screening O=C(NCC1COc2ccccc2O1)c1ccccc1 (stereo not given) returned M1 agonist 1.2, S1P1 ag-PAM 6, SF-1 act 52*, RORA act 70*, S1P3 agonist 0 and M1 antagonist 0.59.
CCCSc1nc(N2CCOCC2)c2c(c1C#N)CCCC2 was read as M1 agonist -0.91, S1P1 ag-PAM 59, SF-1 act -2, RORA act -7, S1P3 agonist 23* and M1 antagonist 0.083.
Screening Cc1ccccc1C(=O)Nc1ccc(Br)cn1 returned M1 agonist -0.053, S1P1 ag-PAM -3, SF-1 act 82*, RORA act 67*, S1P3 agonist 0 and M1 antagonist -0.67.
For CCN(CC)S(=O)(=O)c1cccc(C(=O)NC(C(=O)NC2=NCCS2)C(C)C)c1 (stereo not given) the results were M1 agonist -0.45, S1P1 ag-PAM 10, SF-1 act -13, RORA act -13, S1P3 agonist -1 and M1 antagonist 1.
Screening Cc1ccnc2c(N3C(=O)C4C5C=CC(C5)C4C3=O)cccc12 (stereo not given) returned M1 agonist -0.47, S1P1 ag-PAM -15, SF-1 act -4, RORA act -17, S1P3 agonist 0 and M1 antagonist 0.54.
For COc1cccc(Nc2ncccc2C(=O)NCc2ccccc2)c1 the results were M1 agonist 3.8*, SF-1 act 6, RORA act 4, S1P3 agonist 0 and M1 antagonist 0.59.
`O=C(CSc1nnc(-c2cccs2)o1)N1CCCCC1` gave M1 agonist 0.21, S1P1 ag-PAM -21, SF-1 act 63*, RORA act 45, S1P3 agonist 6 and M1 antagonist 0.065.
For CCCCOc1ccc(C(O)(CCC)CCN2CCOCC2)cc1 (stereo not given) the results were M1 agonist 0.015, S1P1 ag-PAM 5, SF-1 act -10, RORA act 4, S1P3 agonist -1 and M1 antagonist -1.6.
Screening CCOC(=O)c1ccc2nc(NC(=O)c3ccco3)sc2c1 returned M1 agonist -0.89, S1P1 ag-PAM 63*, SF-1 act 14, RORA act -14, S1P3 agonist 0 and M1 antagonist -1.2.
Screening C=CCOC(=O)C1=C(C)NC(C)=C(C(=O)OCC=C)C1c1ccc(O)cc1 returned M1 agonist 0.3, S1P1 ag-PAM 5, SF-1 act 6, RORA act 8, S1P3 agonist 0 and M1 antagonist 0.3.
Screening Cc1cc(C)c(S(=O)(=O)NCc2cn3c(C)csc3n2)cc1C returned M1 agonist -0.081, S1P1 ag-PAM -29, SF-1 act -16, RORA act -15, S1P3 agonist 10 and M1 antagonist -0.43.
`CCOC(=O)c1cc2c(=O)n3ccccc3nc2n(CCCOC)c1=NC(=O)c1cccnc1` gave M1 agonist -0.25, SF-1 act -1, RORA act -12 and M1 antagonist 0.65.
CC(=O)c1cccc(NC(=O)NCc2ccco2)c1 was read as M1 agonist -0.69, S1P1 ag-PAM -2, SF-1 act 20, RORA act 13, S1P3 agonist 0 and M1 antagonist 1.
COc1ccccc1NC(=O)c1cc2ccc(O)cc2o/c1=N\O was read as M1 agonist 0.41, S1P1 ag-PAM -4, SF-1 act 16, RORA act 9, S1P3 agonist 0 and M1 antagonist -0.21.
`O=C(CSc1ccc(-c2nc3ccccc3[nH]2)cn1)N1CCN(C(=O)c2ccco2)CC1` gave M1 agonist 12*, S1P1 ag-PAM 2, SF-1 act 2, RORA act 6, S1P3 agonist 0 and M1 antagonist -1.
Screening O=C(CN1CCCCC1)Nc1ccc(F)c(Cl)c1 returned M1 agonist -1.1, SF-1 act -7, RORA act -22 and M1 antagonist 1.
Screening CN1/C(=C/C(=O)c2nc(S(C)(=O)=O)ncc2Cl)C(C)(C)c2ccccc21 returned M1 agonist 0.074, S1P1 ag-PAM 110*, SF-1 act -61, RORA act -43, S1P3 agonist -2 and M1 antagonist -2.
`CCC(CC)C(=O)NCCc1cc2cc(C)c(C)cc2[nH]c1=O` gave M1 agonist 0.48, S1P1 ag-PAM -10, SF-1 act 8, RORA act -9, S1P3 agonist 0 and M1 antagonist 1.
For Fc1ccc2nc3[nH]c4ccccc4c3nc2c1 the results were M1 agonist 0.12, S1P1 ag-PAM -63, SF-1 act 90*, RORA act 39, S1P3 agonist -1 and M1 antagonist 0.022.
For Cc1ccc(C(=O)Nc2ccc3c(c2)ncn3C)cc1 the results were M1 agonist 1.3, SF-1 act 38, RORA act 52*, S1P3 agonist -1 and M1 antagonist 0.035.
O=C(Nc1ccc(Nc2ccccc2)cc1)c1ccco1 was read as SF-1 act 87*, RORA act 60* and S1P3 agonist 0.
Screening O=C(O)CCC(NS(=O)(=O)c1ccc(-c2ccccc2)cc1)C(=O)O (stereo not given) returned M1 agonist 0.096, SF-1 act 2, RORA act -3 and M1 antagonist 0.41.
Screening CCN(CC)S(=O)(=O)c1cccc(S(=O)(=O)c2cccc(S(=O)(=O)N(CC)CC)c2)c1 returned M1 agonist -0.98, S1P1 ag-PAM 66, SF-1 act -1, RORA act -2, S1P3 agonist -1 and M1 antagonist -0.24.
Screening COc1ccccc1Oc1cc(C#N)c(C#N)cc1-n1nnc2ccccc21 returned M1 agonist 0.0044, S1P1 ag-PAM 15, SF-1 act -13, RORA act -27, S1P3 agonist 20* and M1 antagonist 0.021.
For CCn1ccc(C(=O)Nc2ccc(N(C)C(C)=O)cc2)n1 the results were M1 agonist 0.36, S1P1 ag-PAM 13, SF-1 act 38, RORA act 13, S1P3 agonist -1 and M1 antagonist -0.17.
